For test [1], the system named is Staphylococcus aureus. Kind of test: Antimicrobial activity against wild type community-acquired methicillin-resistant Staphylococcus aureus MW2 ex serotype USA400 by microdilution method. It counts as functional. The method, boiled down: (§1)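 Broth microdilution MIC per CLSI guidelines, inoculum 5 x 10^5 CFU/ml, confirmed by plating serial dilutions. Run in triplicate; three independent clones per mutant. Reported as the median of at least three independent experiments.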
In general terms: Dilution methods test growth across graded concentrations, often in twofold steps.

In test [2] the test system is Staphylococcus aureus. The experiment in a line: Antimicrobial activity against wild type community-acquired methicillin-resistant Staphylococcus aureus MW2 serotype USA400 by microdilution method. In kind it is functional. The method, boiled down: (§2)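 Broth microdilution MIC per CLSI guidelines, inoculum 5 x 10^5 CFU/ml, confirmed by plating serial dilutions. Run in triplicate; three independent clones per mutant. Reported as the median of at least three independent experiments. MBC: clear wells plated onto drug-free tryptic soy agar, 37°C, 24 and 48 h. pEPSA5-carrying strains tested with and without xylose, no chloramphenicol.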

Test [3] deals with Staphylococcus aureus. The experiment in a line: Antimicrobial activity against community-acquired pbp3-deficient Staphylococcus aureus MW2 ex serotype USA400 by microdilution method. It counts as functional. The method, boiled down:
as §1

Test [4] in a line: Antimicrobial activity against wild type hospital-acquired methicillin-resistant vancomycin-intermediate Staphylococcus aureus Mu50 serotype USA100 by microdilution method. It counts as functional, Staphylococcus aureus subsp. aureus Mu50. The essentials:
as §2

Test [5] is described as follows: Antimicrobial activity against wild type hospital-acquired methicillin-resistant Staphylococcus aureus N315 serotype USA100 by microdilution method. It counts as functional, Staphylococcus aureus subsp. aureus N315. The essentials:
as §2

Test [6] has as its system Staphylococcus aureus. The experiment in a line: Antimicrobial activity against hospital-acquired pbp4-deficient Staphylococcus aureus COL serotype USA500 by microdilution method. It counts as functional. The essentials: as §2
For test [7], the system named is Staphylococcus aureus. The experiment in a line: Antimicrobial activity against community-acquired pbp3/4-deficient Staphylococcus aureus MW2 serotype USA400 by microdilution method. It counts as functional. The method, boiled down:
as §2

The subject of test [8] is Staphylococcus aureus. Kind of test: Antimicrobial activity against wild type community-acquired methicillin-resistant Staphylococcus aureus USA300 by microdilution method. It counts as functional. The essentials:
as §2

The test system of test [9] is Staphylococcus aureus. Kind of test: Antimicrobial activity against community-acquired pbp4-deficient Staphylococcus aureus USA300 by microdilution method. In kind it is functional. The essentials:
as §2

The test system of test [10] is Staphylococcus aureus. Kind of test: Antimicrobial activity against wild type hospital-acquired methicillin-resistant Staphylococcus aureus COL serotype USA500 by microdilution method. It counts as functional. The method, boiled down:
as §2

Test [11] has as its system Staphylococcus aureus. Kind of test: Antimicrobial activity against wild type community-acquired methicillin-resistant Staphylococcus aureus MW2 (USA400) after 48 hrs by microdilution method. In kind it is functional.
Test [12] deals with Staphylococcus aureus. Kind of test: Antimicrobial activity against community-acquired pbp3/4-deficient Staphylococcus aureus MW2 ex serotype USA400 by microdilution method. In kind it is functional. The method, boiled down: as §2
In test [13] the test system is Staphylococcus aureus. The experiment in a line: Antimicrobial activity against wild type community-acquired methicillin-resistant Staphylococcus aureus USA300 after 48 hrs by microdilution method. Particulars: USA300, 48 h. In kind it is functional.
The subject of test [14] is Staphylococcus aureus. The experiment in a line: Antimicrobial activity against community-acquired pbp4::pbp4-deficient Staphylococcus aureus MW2 serotype USA400 by microdilution method. In kind it is functional. The essentials: as §2
Test [15] is described as follows: Antimicrobial activity against hospital-acquired pbp4-deficient Staphylococcus aureus N315 serotype USA100 by microdilution method. It counts as functional, Staphylococcus aureus subsp. aureus N315. The method, boiled down:
as §1

For test [16], the system named is Staphylococcus aureus. Kind of test: Antimicrobial activity against wild type hospital-acquired methicillin-resistant Staphylococcus aureus COL after 48 hrs by microdilution method. It counts as functional.
Test [17] has as its system Staphylococcus aureus. The experiment in a line: Antimicrobial activity against community-acquired pbp4-deficient Staphylococcus aureus MW2 ex serotype USA400 by microdilution method. It counts as functional. The essentials: as §2
Test [18] is described as follows: Antimicrobial activity against hospital-acquired pbp4-deficient Staphylococcus aureus Mu50 serotype USA100 by microdilution method. It counts as functional, Staphylococcus aureus subsp. aureus Mu50. The method, boiled down: as §2
The subject of test [19] is Staphylococcus aureus. Kind of test: Antimicrobial activity against wild type hospital-acquired methicillin-resistant Staphylococcus aureus 252 after 48 hrs by microdilution method. In kind it is functional. Particulars: Staphylococcus aureus, 252, 48 h.
For test [20], the system named is Staphylococcus aureus. Kind of test: Antimicrobial activity against hospital-acquired pbp3-deficient Staphylococcus aureus COL serotype USA500 by microdilution method. It counts as functional. The method, boiled down: as §2
For test [21], the system named is Staphylococcus aureus. Kind of test: Antimicrobial activity against community-acquired pbp3-deficient Staphylococcus aureus MW2 serotype USA400 by microdilution method. In kind it is functional. The essentials: as §2
The subject of test [22] is Staphylococcus aureus. The experiment in a line: Antimicrobial activity against wild type hospital-acquired methicillin-resistant vancomycin-intermediate Staphylococcus aureus Mu50 after 48 hrs by microdilution method. Particulars: Mu50, 48 h. It counts as functional.
Test [23] concerns Staphylococcus aureus. The experiment in a line: Antimicrobial activity against community-acquired pbp4-deficient Staphylococcus aureus MW2 serotype USA400 by microdilution method. In kind it is functional. The essentials:
as §2

The test system of test [24] is Staphylococcus aureus. Kind of test: Antimicrobial activity against community-acquired pbp4::pbp4-deficient Staphylococcus aureus USA300 by microdilution method. It counts as functional. The method, boiled down:
as §2

Test [25] deals with Staphylococcus aureus. Kind of test: Antimicrobial activity against hospital-acquired pbp3/4-deficient Staphylococcus aureus COL serotype USA500 by microdilution method. In kind it is functional. The method, boiled down:
as §2

Test [26] concerns Staphylococcus aureus. The experiment in a line: Antimicrobial activity against community-acquired pbp4-deficient Staphylococcus aureus MW2 serotype USA400 by microdilution method relative to wild type. It counts as functional. The essentials:
(§3)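 Broth microdilution MIC per CLSI, inoculum 5 x 10^5 CFU/ml, inoculum confirmed by plating serial dilutions. Three independent clones tested per mutant, each in triplicate. Reported value is the median of at least three independent experiments. MBC obtained by plating clear wells onto drug-free tryptic soy agar, incubated 37°C for 24 and 48 h.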

In test [27] the test system is Staphylococcus aureus. The experiment in a line: Antimicrobial activity against community-acquired pbp4-deficient Staphylococcus aureus USA300 by microdilution method relative to wild type. It counts as functional. The method, boiled down: as §3

In brackets after ≈: the same amount, converted by molar mass.

On to `CO[C@@]1(NC(=O)Cc2cccs2)C(=O)N2C(C(=O)O)=C(COC(N)=O)CS[C@@H]21` [CEFOXITIN], for which the MIC – broadly, the least concentration at which growth counts as inhibited – in the test with Staphylococcus aureus [1] is 16 µg/mL (≈ 37.4 µM); against Staphylococcus aureus [2] it was 64 µg/mL (≈ 150 µM); in the test on Staphylococcus aureus [3], 32 µg/mL (≈ 74.9 µM); in [4], 256 µg/mL (≈ 599 µM); in [5], 64 µg/mL (≈ 150 µM); with Staphylococcus aureus [6], 128 µg/mL (≈ 299 µM). Also, the MIC stood at 64 µg/mL (≈ 150 µM) in the test with Staphylococcus aureus [7]; 64 µg/mL (≈ 150 µM) against Staphylococcus aureus [8]; 64 µg/mL (≈ 150 µM) against Staphylococcus aureus [9]; 128 µg/mL (≈ 299 µM) with Staphylococcus aureus [10]; 32 µg/mL (≈ 74.9 µM) with Staphylococcus aureus [12]; 64 µg/mL (≈ 150 µM) in the test on Staphylococcus aureus [14]. Besides, the minimal inhibitory concentration (MIC) in test [15] came out at 64 µg/mL (≈ 150 µM); against Staphylococcus aureus [17] it was 16 µg/mL (≈ 37.4 µM); in test [18] it was 256 µg/mL (≈ 599 µM); in the test on Staphylococcus aureus [20] it was 128 µg/mL (≈ 299 µM); against Staphylococcus aureus [21], 64 µg/mL (≈ 150 µM); in the test with Staphylococcus aureus [23], 64 µg/mL (≈ 150 µM). Moreover, the values for the minimal inhibitory concentration (MIC) with Staphylococcus aureus [24] and against Staphylococcus aureus [25] were 64 µg/mL (≈ 150 µM) and 128 µg/mL (≈ 299 µM), respectively. In addition, the MBC in the test with Staphylococcus aureus [11], in the test with Staphylococcus aureus [13], against Staphylococcus aureus [16], in the test with Staphylococcus aureus [19] and in the test on Staphylococcus aureus [22] was above 256 µg/mL each time.
For the compound `CCOc1ccc2ccccc2c1C(=O)N[C@@H]1C(=O)N2[C@@H]1SC(C)(C)[C@@H]2C(=O)O` [NAFCILLIN], the MIC is 16 µg/mL (≈ 38.6 µM) in the test on Staphylococcus aureus [1]; 16 µg/mL (≈ 38.6 µM) against Staphylococcus aureus [2]; 16 µg/mL (≈ 38.6 µM) with Staphylococcus aureus [3]; 256 µg/mL (≈ 618 µM) in test [4]; 64 µg/mL (≈ 154 µM) in test [5]; 64 µg/mL (≈ 154 µM) in the test on Staphylococcus aureus [6]. For the same compound, the MIC was found to be 1 µg/mL (≈ 2.41 µM) against Staphylococcus aureus [7]; 16 µg/mL (≈ 38.6 µM) with Staphylococcus aureus [8]; 1 µg/mL (≈ 2.41 µM) against Staphylococcus aureus [9]; 64 µg/mL (≈ 154 µM) against Staphylococcus aureus [10]; 1 µg/mL (≈ 2.41 µM) against Staphylococcus aureus [12]; 16 µg/mL (≈ 38.6 µM) in the test with Staphylococcus aureus [14]. Moreover, the MIC was 64 µg/mL (≈ 154 µM) in test [15]; 1 µg/mL (≈ 2.41 µM) with Staphylococcus aureus [17]; 256 µg/mL (≈ 618 µM) in test [18]; 64 µg/mL (≈ 154 µM) against Staphylococcus aureus [20]; 16 µg/mL (≈ 38.6 µM) against Staphylococcus aureus [21]; 1 µg/mL (≈ 2.41 µM) in the test with Staphylococcus aureus [23]. Also, the MIC in the test on Staphylococcus aureus [24] came out at 16 µg/mL (≈ 38.6 µM); in the test with Staphylococcus aureus [25], 64 µg/mL (≈ 154 µM). Further, the “fold change (FC)” value in the test on Staphylococcus aureus [26] and in the test on Staphylococcus aureus [27] was 16 throughout.
Regarding `Cc1onc(-c2ccccc2)c1C(=O)N[C@@H]1C(=O)N2[C@@H]1SC(C)(C)[C@@H]2C(=O)O` [OXACILLIN], the MIC in [4] was found to be 256 µg/mL (≈ 638 µM); in [5], 256 µg/mL (≈ 638 µM); in the test on Staphylococcus aureus [6], 256 µg/mL (≈ 638 µM); in the test on Staphylococcus aureus [7], 4 µg/mL (≈ 9.96 µM); in the test on Staphylococcus aureus [8], 64 µg/mL (≈ 159 µM); against Staphylococcus aureus [9] it was 4 µg/mL (≈ 9.96 µM). For the same compound, the MIC against Staphylococcus aureus [10] turned out to be 64 µg/mL (≈ 159 µM); in the test with Staphylococcus aureus [12], 1 µg/mL (≈ 2.49 µM); against Staphylococcus aureus [14] it was 64 µg/mL (≈ 159 µM); against Staphylococcus aureus [17] it was 2 µg/mL (≈ 4.98 µM); in [18], 256 µg/mL (≈ 638 µM); against Staphylococcus aureus [20] it was 256 µg/mL (≈ 638 µM). For the same compound, the MIC was determined as 64 µg/mL (≈ 159 µM) in the test on Staphylococcus aureus [21], 4 µg/mL (≈ 9.96 µM) against Staphylococcus aureus [23], 64 µg/mL (≈ 159 µM) with Staphylococcus aureus [24] and 256 µg/mL (≈ 638 µM) against Staphylococcus aureus [25]. In addition, the minimum bactericidal concentration (MBC) – broadly, the smallest concentration meeting the test's criterion for killing – against Staphylococcus aureus [11] was 256 µg/mL (≈ 638 µM); against Staphylococcus aureus [13] it was 256 µg/mL (≈ 638 µM); in the test with Staphylococcus aureus [16], above 256 µg/mL; in the test with Staphylococcus aureus [19], above 256 µg/mL; against Staphylococcus aureus [22], above 256 µg/mL. In addition, the “fold change (FC)” value in the test with Staphylococcus aureus [27] was determined as 16.

The record behind these values is ChEMBL document CHEMBL1671631, “Staphylococcus aureus PBP4 is essential for beta-lactam resistance in community-acquired methicillin-resistant strains” (2008).
